Measured values: ChEMBL document CHEMBL4400582, “Identification of Imidazo[1,2-b]pyridazine Derivatives as Potent, Selective, and Orally Active Tyk2 JH2 Inhibitors” (ACS Med Chem Lett, 2019)
Converted amounts (≈) assume the structure as drawn. The source made the active and inactive calls. The rule behind the calls is not given here.

Tests used:
[1] = biological target: T1, Non-receptor tyrosine-protein kinase TYK2 (Homo sapiens, UniProt P29597); assay: Inhibition of fluorescein-labeled kinase tracer binding to His-TVMV-fused TYK2 JH2 domain (575 to 869 residues) (unknown origin) measured after 90 mins by HTRF assay
[2] = biological target: T1, Non-receptor tyrosine-protein kinase TYK2; assay: Inhibition of TYK2 JH2 domain in IFNalpha/IL23-stimulated human Kit225 cells by luciferase reporter assay
[3] = biological target: T1, Non-receptor tyrosine-protein kinase TYK2; assay: Inhibition of TYK2 JH2 domain in human whole blood assessed as decrease in IFNalpha/IL2-induced STAT phosphorylation preincubated for 1 hr followed by IFNalpha/IL2 stimulation and measured after 15 mins by fluorescence assay; assay type: tissue-based
[4] = Stability in human liver microsomes assessed as parent compound remaining; assay type: ADME, Microsome
In short: (§1)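 Compound was incubated 10 min with human, rat or mouse liver microsomes. Parent remaining is reported as percent.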

[5] = Stability in rat liver microsomes assessed as parent compound remaining; assay type: ADME, Microsome; in short: as §1
[6] = Stability in mouse liver microsomes assessed as parent compound remaining; assay type: ADME, Microsome; in short: as §1
[7] = Cmax in mouse at 10 mg/kg, po; assay type: ADME, organism-based; parameters: dose 10 mg/kg, route oral; conditions: in vivo
In short: (§2)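 Oral PK in the listed species. Vehicle 5:5:90 TPGS/EtOH/PEG300. An IV arm was dosed at 2 mg/kg.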

[8] = AUC (0 to 24 hrs) in mouse at 10 mg/kg, po; assay type: ADME, organism-based; parameters: time < 24 hr, dose 10 mg/kg, route oral; conditions: in vivo; in short: as §2
[9] = Oral bioavailability in mouse at 10 mg/kg; assay type: ADME, organism-based; conditions: in vivo; in short: as §2
[10] = Cmax in rat at 10 mg/kg, po; assay type: ADME, organism-based; parameters: dose 10 mg/kg, route oral; conditions: in vivo; in short: as §2
[11] = AUC (0 to 24 hrs) in rat at 10 mg/kg, po; assay type: ADME, organism-based; parameters: time < 24 hr, dose 10 mg/kg, route oral; conditions: in vivo; in short: as §2
[12] = Clearance in rat at 10 mg/kg, po; assay type: ADME, organism-based; conditions: in vivo; in short: as §2
[13] = Oral bioavailability in rat at 10 mg/kg; assay type: ADME, organism-based; conditions: in vivo; in short: as §2
[14] = Cmax in cynomolgus monkey at 10 mg/kg, po; assay type: ADME, organism-based, Macaca fascicularis; parameters: dose 10 mg/kg, route oral; conditions: in vivo; in short: as §2
[15] = AUC (0 to 24 hrs) in cynomolgus monkey at 10 mg/kg, po; assay type: ADME, organism-based, Macaca fascicularis; parameters: time < 24 hr, dose 10 mg/kg, route oral; conditions: in vivo; in short: as §2
[16] = Clearance in cynomolgus monkey at 10 mg/kg, po; assay type: ADME, organism-based, Macaca fascicularis; conditions: in vivo; in short: as §2
[17] = Oral bioavailability in cynomolgus monkey at 10 mg/kg; assay type: ADME, organism-based, Macaca fascicularis; conditions: in vivo; in short: as §2
[18] = Cmax in dog at 10 mg/kg, po; assay type: ADME, organism-based, Canis lupus familiaris; parameters: dose 10 mg/kg, route oral; conditions: in vivo; in short: as §2
[19] = AUC (0 to 24 hrs) in dog at 10 mg/kg, po; assay type: ADME, organism-based, Canis lupus familiaris; parameters: time < 24 hr, dose 10 mg/kg, route oral; conditions: in vivo; in short: as §2
[20] = Clearance in dog at 10 mg/kg, po; assay type: ADME, organism-based, Canis lupus familiaris; conditions: in vivo; in short: as §2
[21] = Oral bioavailability in dog at 10 mg/kg; assay type: ADME, organism-based, Canis lupus familiaris; conditions: in vivo; in short: as §2
[22] = system: Rattus norvegicus; assay: Inhibition of IL12/IL18-induced IFNgamma production in po dosed Lewis rat pretreated for 1 hr followed by IL12 stimulation for 1 hr and subsequent IL18 addition and measured after 3 hrs by ELISA; assay type: functional, organism-based
In short: (§3)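 Rats were dosed in 5:5:90 TPGS/EtOH/PEG300, challenged with IL-12 1 h later and with IL-18 a further hour later. Plasma was collected 5 h after dosing for IFNγ levels. Inhibition is relative to vehicle.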

[23] = system: Rattus norvegicus; assay: Inhibition of IL12/IL18-induced IFNgamma production in Lewis rat at 1 mg/kg, po pretreated for 1 hr followed by IL12 stimulation for 1 hr and subsequent IL18 addition and measured after 3 hrs by ELISA relative to control; assay type: functional; in short: as §3
[24] = system: Rattus norvegicus; assay: Inhibition of IL12/IL18-induced IFNgamma production in Lewis rat at 10 mg/kg, po pretreated for 1 hr followed by IL12 stimulation for 1 hr and subsequent IL18 addition and measured after 3 hrs by ELISA relative to control; assay type: functional; in short: as §3
[25] = system: Rattus norvegicus; assay: Antiarthritic activity in incomplete Freund's adjuvant-induced Lewis rat arthritis model assessed as reduction in paw volume at 5 to 10 mg/kg, po bid for 20 days by plethysmometric method; assay type: functional, organism-based
In short: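 Rat adjuvant arthritis. Adjuvant was given on day zero. Compound was dosed twice daily from day 0 to day 20 in 5:5:90 TPGS/EtOH/PEG300. Paw volume was measured periodically.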

[26] = Clearance in mouse at 2 mg/kg, iv; conditions: in vivo
[27] = Permeability of the compound in human Caco2 cells; assay type: ADME, cell-based; conditions: Caco-2, read-out: permeability
[28] = Aqueous solubility of the compound at pH 6.5; assay type: physicochemical; conditions: buffer
[29] = Aqueous solubility of the compound at pH 1; assay type: physicochemical; conditions: buffer

T1 sequence (P29597 whole entry, the tested form may be a part): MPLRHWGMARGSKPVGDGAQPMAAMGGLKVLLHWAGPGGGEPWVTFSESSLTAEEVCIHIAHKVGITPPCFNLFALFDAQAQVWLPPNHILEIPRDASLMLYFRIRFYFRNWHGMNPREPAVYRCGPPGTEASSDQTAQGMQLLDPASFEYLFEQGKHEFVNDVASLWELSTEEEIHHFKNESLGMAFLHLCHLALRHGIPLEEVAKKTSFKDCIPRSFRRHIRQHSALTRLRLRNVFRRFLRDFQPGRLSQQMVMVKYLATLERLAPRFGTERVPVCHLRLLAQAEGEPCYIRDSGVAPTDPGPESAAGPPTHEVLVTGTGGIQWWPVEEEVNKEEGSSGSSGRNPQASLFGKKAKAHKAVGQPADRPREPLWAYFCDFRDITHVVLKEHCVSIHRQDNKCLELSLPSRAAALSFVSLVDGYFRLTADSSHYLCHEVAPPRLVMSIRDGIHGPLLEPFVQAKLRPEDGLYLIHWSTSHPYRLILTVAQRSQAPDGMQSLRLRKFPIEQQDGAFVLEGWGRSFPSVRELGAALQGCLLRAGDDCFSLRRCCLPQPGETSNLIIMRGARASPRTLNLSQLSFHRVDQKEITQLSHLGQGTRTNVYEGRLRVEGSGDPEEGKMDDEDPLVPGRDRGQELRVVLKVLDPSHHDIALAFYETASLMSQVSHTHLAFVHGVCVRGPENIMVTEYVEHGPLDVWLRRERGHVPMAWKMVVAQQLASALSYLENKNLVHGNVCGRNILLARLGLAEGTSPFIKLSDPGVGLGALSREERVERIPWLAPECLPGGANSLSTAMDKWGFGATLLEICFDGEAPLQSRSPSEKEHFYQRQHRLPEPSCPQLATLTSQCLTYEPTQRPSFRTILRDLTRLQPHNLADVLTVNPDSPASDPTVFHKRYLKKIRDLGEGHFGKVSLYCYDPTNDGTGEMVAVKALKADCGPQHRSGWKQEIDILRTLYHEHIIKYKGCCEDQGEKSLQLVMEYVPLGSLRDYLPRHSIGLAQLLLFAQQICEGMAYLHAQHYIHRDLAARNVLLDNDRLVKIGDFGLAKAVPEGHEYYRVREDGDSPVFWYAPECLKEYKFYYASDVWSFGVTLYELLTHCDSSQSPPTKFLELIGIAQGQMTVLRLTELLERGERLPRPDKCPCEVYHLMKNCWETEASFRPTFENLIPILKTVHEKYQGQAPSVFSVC

Row | Structure (SMILES) | Ki [1] [nM] | IC50 [2] [nM] | IC50 [3] | further results
1 | CNc1cc(Nc2cccn(C3CC3)c2=O)nn2c(C(=O)NC3CC3)cnc12 | 0.33 | 131 | 817 nM | Stability [4]: 88%; Stability [5]: 71%; Stability [6]: 39%
2 | CNc1cc(Nc2cccn(-c3ccc(F)cn3)c2=O)nn2c(C(=O)N[C@@H]3C[C@@H]3F)cnc12 | 0.035 | 26 | 85 nM | –
3 | CNc1cc(Nc2cccn(-c3ccccn3)c2=O)nn2c(C(=O)N[C@@H]3C[C@@H]3F)cnc12 | – | – | – | Cmax [7]: 15 µM; AUC(0-t) at 24 h [8]: 19 µM·h; bioavailability [9]: 86%; Cmax [10]: 9.4 µM; AUC(0-t) at 24 h [11]: 57 µM·h; CL/F [12]: 7.8 mL/min/kg; bioavailability [13]: 114%; Cmax [14]: 1800 nM; AUC(0-t) at 24 h [15]: 11 µM·h; CL/F [16]: 17 mL/min/kg; bioavailability [17]: 46%; Cmax [18]: 930 nM; AUC(0-t) at 24 h [19]: 8 µM·h; CL/F [20]: 25 mL/min/kg; bioavailability [21]: 50%; inhibition [22]: Dose-dependent effect; inhibition in vivo at 1 mg/kg [23]: 45%; inhibition in vivo at 10 mg/kg [24]: 77%; Activity [25]: Active; clearance [26]: 16 mL/min/kg
4 | CNc1cc(Nc2cccn(-c3ccccn3)c2=O)nn2c(C(=O)NCC(C)(C)CO)cnc12 | 0.29 | 84 | 285 nM | –
5 | CNc1cc(Nc2cccn(-c3ccc(C(C)(C)O)cc3)c2=O)nn2c(C(=O)NC3CC3)cnc12 | 0.07 | 111 | 811 nM | –
6 | CNc1cc(Nc2cccn(-c3ccncc3)c2=O)nn2c(C(=O)NC3CC3)cnc12 | 0.29 | 148 | 346 nM | Papp [27]: 3.8 ×10⁻⁶ cm/s
7 | CNc1cc(Nc2cccn(-c3ccc(C#N)cc3)c2=O)nn2c(C(=O)NC3CC3)cnc12 | 0.2 | 90 | 268 nM | Stability [4]: 92%; Stability [5]: 77%; Stability [6]: 71%; solubility [28]: < 1 µg/mL; solubility [29]: 2 µg/mL (≈ 4.54 µM)
8 | CNc1cc(Nc2cccn(-c3cc(C)n(C)n3)c2=O)nn2c(C(=O)NC3CC3)cnc12 | 0.48 | 135 | 340 nM | Papp [27]: 14.2 ×10⁻⁶ cm/s
9 | CNc1cc(Nc2cccn(-c3ccc(C)nn3)c2=O)nn2c(C(=O)N[C@@H]3C[C@@H]3F)cnc12 | 0.018 | 41 | 63 nM | –
10 | CNc1cc(Nc2cccn(-c3ccccn3)c2=O)nn2c(C(=O)NC(C)C)cnc12 | 0.13 | 153 | 750 nM | –
11 | CNc1cc(Nc2cccn(-c3ncc(F)cn3)c2=O)nn2c(C(=O)NC3CC3)cnc12 | 0.38 | 235 | 464 nM | –
12 | CNc1cc(Nc2cccn(C)c2=O)nn2c(C(=O)NC3CC3)cnc12 | 0.74 | 614 | Nd(Insoluble) | Stability [4]: 56%; Stability [5]: 63%; Stability [6]: 10%
13 | CNc1cc(Nc2cccn(-c3cccc(F)n3)c2=O)nn2c(C(=O)N[C@@H]3C[C@@H]3F)cnc12 | 0.024 | 12 | 136 nM | –
14 | CNc1cc(Nc2cccn(-c3ccc(F)cn3)c2=O)nn2c(C(=O)NC3CC3)cnc12 | 0.15 | 99 | 236 nM | –
15 | CNc1cc(Nc2cccn(-c3cccc(F)n3)c2=O)nn2c(C(=O)NC3CC3)cnc12 | 0.22 | 70 | 371 nM | –
16 | CNc1cc(Nc2cccn(-c3ccccn3)c2=O)nn2c(C(=O)NC3CCC3)cnc12 | 0.26 | 60 | 384 nM | –
17 | CNc1cc(Nc2cccn(-c3ncccc3F)c2=O)nn2c(C(=O)NC3CC3)cnc12 | 0.12 | 61 | 313 nM | Papp [27]: 5.9 ×10⁻⁶ cm/s
18 | CNc1cc(Nc2cccn(-c3ccc(C)nn3)c2=O)nn2c(C(=O)NC3CC3)cnc12 | 0.091 | 147 | 247 nM | –
19 | CNc1cc(Nc2cccn(-c3cc(C)n(C)n3)c2=O)nn2c(C(=O)N[C@@H]3C[C@@H]3F)cnc12 | 0.015 | 22 | 90 nM | –
20 | CNc1cc(Nc2cccn(-c3ccccn3)c2=O)nn2c(C(=O)NC3CC3)cnc12 | 0.34 | 94 | 382 to 398 nM | Papp [27]: 16.9 ×10⁻⁶ cm/s
